hiPSC survival = enhancers of single-cell hiPSC survival, primary screen, ATPlite luminescence. 100% = ROCK inhibitor wells, 0% = DMSO. survival enhancement, % at 20 µM. 0.044% of 360,000 active. AID 602274, 2012; in the data active = survival enhancement above about 18%;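 note: cells exposed to compounds for 16 hours before the ATP read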
FAS-TE inh = FAS thioesterase domain inhibitors, primary screen, biochemical, fluorescence intensity, uHTS | recombinant FAS-TE, OMFH fluorogenic substrate, fluorescence endpoint | 0.67% of 360,000 active | inhibition, % at 15 µM | AID 602261, 2012;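 active = compounds whose normalised, plate-corrected inhibition of enzyme fluorescence in the single-dose primary screen is 50% or more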
SENP1 FRET inh = human SENP1 catalytic domain inhibitors, primary screen, biochemical, FRET, uHTS | Sentrin-specific protease 1 (Homo sapiens), Q9P0U3 | recombinant SENP1 catalytic domain, CyPet-SUMO1-YPet FRET cleavage | inhibition, % at 10 µM | 0.21% of 360,000 active | AID 624204, 2012;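 active = inhibition at least 30% at 10 µM, raw YFP signal under a set limit, fluorescence ratio 0.5 to 1.5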
Target sequence (Q9P0U3 419-644 limits assumed): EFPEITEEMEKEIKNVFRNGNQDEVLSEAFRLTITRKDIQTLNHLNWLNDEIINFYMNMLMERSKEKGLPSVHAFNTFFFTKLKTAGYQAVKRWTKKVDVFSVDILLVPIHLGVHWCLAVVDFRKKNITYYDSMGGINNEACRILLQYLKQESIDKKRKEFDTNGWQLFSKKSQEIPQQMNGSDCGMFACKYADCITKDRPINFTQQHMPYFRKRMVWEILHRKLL
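Controls: no-enzyme wells low, DMSO-plus-enzyme wells high control. Test system: human recombinant His6-tagged SENP1 catalytic domain enzyme. Reagent: SFCypet-SUMO1-SFYpet FRET protein substrate, 25 nM final. Doses: one dose per compound, 10 µM, 0.5% DMSO. Detection: FRET, CFP and YFP emission. Timing: 50 min reaction at room temperature.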
ABCB6 inh 2 = ABCB6 transporter inhibitors, primary screen, K562-ABCB6 cells, flow cytometry, MLPCN library; K562-ABCB6 porphyrin accumulation, 1 h; stronger effect = lower value; fluorescence ratio to DMSO, % at 10 µM; 0.19% of 360,000 active;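 active = fluorescence ratio to DMSO below 75%, the collection mean minus 3 SD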;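 note: signal is porphyrin accumulated inside mitochondria; lower ratio means ABCB6 inhibition with less porphyrin fluorescence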
FAS-TE inh conf = FAS thioesterase domain inhibitors, confirmation, biochemical, fluorescence intensity, single concentration | 45% of 2,300 active | AID 624325, 2012 | shares compounds with FAS-TE inh | recombinant FAS-TE, OMFH fluorogenic substrate | inhibition, % at 15 µM;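 active = compounds inhibiting the enzyme by at least 50% at 15 µM in any one of the replicates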
Large screens that a line does not name were inactive (follow-up assays come after a bar, where shown). Compounds with a hit are over-represented: about 1.1% of the library has one in this group of screens.

CCOc1ccc(NC(=S)N2CCc3cc(OC)c(OC)cc3C2COc2ccc3c(C)cc(=O)oc3c2)cc1 (stereo not drawn)	FAS-TE inh 78 | FAS-TE inh conf inactive
Cc1ccc(C2=NS(=O)(=O)N(C)C(C(=O)NCc3ccccc3)=C2)cc1	none
Cc1ccccc1OCCSc1nc2ncnc(N)c2[nH]1	none
CCOc1ccc(N/C=C/C(=O)c2ccccc2)c([N+](=O)[O-])c1	none
Cc1ccc(S(=O)(=O)N2CCN(C(=O)c3cc4c(C)nn(-c5ccccc5)c4s3)CC2)cc1	FAS-TE inh 62 | FAS-TE inh conf inactive
CCCn1c(SCC(=O)Nc2ccccc2-c2ccccc2)nnc1-c1ccoc1C	FAS-TE inh 60 | FAS-TE inh conf 74
CCC(C)NC(=O)c1nc2c(nnn2Cc2ccccc2Cl)c(=O)[nH]1 (stereo not drawn)	none
O=C1C=C(c2ccc(Cl)c(C(F)(F)F)c2)C[C@@H](c2ccc(F)cc2)C1	FAS-TE inh 53 | FAS-TE inh conf inactive
CCC(=O)Nc1nc(-c2ccc3c(c2)CC(C)N3S(C)(=O)=O)cs1 (stereo not drawn)	none
CN(CCO)c1cc(Sc2nc3ccccc3s2)c2nonc2c1[N+](=O)[O-]	FAS-TE inh 74 | FAS-TE inh conf 74
O=C(C[n+]1cccc2ccccc21)c1ccc([N+](=O)[O-])cc1	none
Cc1ccc2c(C)nc(/N=C(\N)NC(=O)N3c4ccccc4Sc4ccccc43)nc2c1	FAS-TE inh 64 | FAS-TE inh conf inactive
N#Cc1ccc(Oc2nc(C#N)cc(-c3ccccc3)n2)cc1	none
Cc1ccc(N2CC(C)Cn3c2nc2c3c(=O)n(CC(=O)OCc3ccccc3)c(=O)n2C)cc1C (stereo not drawn)	FAS-TE inh 54 | FAS-TE inh conf inactive
Cc1nnc2n(Cc3ccccc3)c(=O)c3c4c(sc3n12)COC(C(C)C)C4 (stereo not drawn)	FAS-TE inh 55 | FAS-TE inh conf inactive
N#Cc1c(-c2cccs2)nc(SCc2ccc(Cl)cc2)[nH]c1=O	FAS-TE inh 66 | FAS-TE inh conf 79
O=C(O)CC/C(=C\c1ccc(N2CCOCC2)c([N+](=O)[O-])c1)c1nc2ccccc2s1	none
COc1ccccc1CC(=O)Nc1ccc(-c2noc(COc3ccc(Br)cc3)n2)cc1	none
O=C(O)c1ccccc1C(=O)OC1CCCC2CCCC21 (stereo not drawn)	none
CC(C)(C)c1ccc(CC(=O)N2CCC2(C)C(=O)NCc2cccc3ccccc23)cc1 (stereo not drawn)	none
CN(C(=O)Nc1ccc(Cl)cc1Cl)[C@H]1c2cc(Br)ccc2OC[C@H]1CO	FAS-TE inh 50 | FAS-TE inh conf 50
COc1ccc2nc(/N=C(\N)NC(=O)C(C)(C)C)nc(C)c2c1	none
CC(NC(=O)Cn1cc([N+](=O)[O-])cn1)c1ccc(C(C)(C)C)cc1 (stereo not drawn)	FAS-TE inh 76 | FAS-TE inh conf 55
CCOC(=O)C1(Cc2ccccc2)CCCN(S(=O)(=O)N(C)C)C1 (stereo not drawn)	none
CCC(NC(=O)COc1cc2c(c3oc(=O)c(C)c(C)c13)CCC(C)(C)O2)C(=O)O (stereo not drawn)	none
COc1ccc(C2CC(c3cccs3)=NN2C(=O)CSC2=NCCS2)cc1 (stereo not drawn)	none
CCCCOc1ccc(-c2c(C#N)c(N)nc(SCC(N)=O)c2C#N)cc1	FAS-TE inh 76 | FAS-TE inh conf 92
COC(=O)c1ccc2c(=O)n(-c3ccccc3)c(SCN3C(=O)c4ccccc4C3=O)nc2c1	FAS-TE inh 62 | FAS-TE inh conf inactive
Cc1ccccc1C(=O)Nc1nc2c(C)csc2c(=O)s1	FAS-TE inh 51 | FAS-TE inh conf inactive
Cc1cc(C(=O)NCc2csc(-c3ccccc3)n2)no1	none
O=C(NCCc1cccs1)C12CN(Cc3ccccc3)CC1C(c1cccc([N+](=O)[O-])c1)=NO2 (stereo not drawn)	FAS-TE inh 51.1 | FAS-TE inh conf inactive
COc1ccc(CNC(=O)c2nc(S(=O)(=O)Cc3ccccc3)ncc2Cl)cc1	none
O=C1[C@H]2[C@@H](c3ccc(F)cc3)N3C(=O)N(c4cccc(F)c4)C(=O)[C@@]3(Cc3ccc(Cl)cc3)[C@H]2C(=O)N1C1CCCCC1	FAS-TE inh 71 | FAS-TE inh conf inactive
Cc1csc2c(=O)sc(NC(=O)c3ccc(F)cc3Cl)nc12	FAS-TE inh 84 | FAS-TE inh conf inactive
COCCCNC(=O)c1ccc2nc([C@@H]3O[C@H](CO)[C@H](O)[C@H](O)[C@H]3O)[nH]c2c1	none
CN(C)c1ccc(P(=O)(Nc2cccc(C(F)(F)F)c2)N2CCOCC2)c(NC(=O)c2cccs2)c1 (stereo not drawn)	FAS-TE inh 53 | FAS-TE inh conf inactive
CCOc1cc(/C=C(\C#N)C(=O)Nc2ccccc2C(=O)O)ccc1OC(=O)c1ccc(C)cc1	FAS-TE inh 80 | FAS-TE inh conf inactive
CSc1ccc(CN2C(=O)C(C)Oc3c(C(C)=O)cccc32)cc1 (stereo not drawn)	none
CC(=O)Nc1ccc(-c2ccnc3c2CC(C(=O)Nc2ccc4c(c2)OCO4)O3)cc1 (stereo not drawn)	none
COc1ccc2[nH]c3c(c2c1)CCN1C(=O)C(CC(=O)NCCC2=CCCCC2)C[C@H](C(=O)N2CCOCC2)[C@@]31CCC1CCCC1 (stereo partly drawn)	FAS-TE inh 67 | FAS-TE inh conf 69
CC(C(=O)N1CCN(Cc2ccc3c(c2)OCO3)CC1)n1cc([N+](=O)[O-])cn1 (stereo not drawn)	none
C[C@@]12C(=O)Nc3cc(Cl)ccc3C(=O)N1[C@H]1c3ccccc3OC[C@@H]1[C@@H]2c1ccccc1	FAS-TE inh 87 | FAS-TE inh conf inactive
COC(=O)c1cc(C(=O)Nc2nnc(CC(C)C)s2)cc([N+](=O)[O-])c1	FAS-TE inh 51 | FAS-TE inh conf inactive
O=C(COc1ccc2c(-c3ccccc3)cc(=O)oc2c1)N[C@@H](Cc1c[nH]c2ccc(O)cc12)C(=O)O	FAS-TE inh 74.2 | FAS-TE inh conf 70.0
COc1ccc(-c2c([C@H]3[C@H]4C=CC[C@@H](C)[C@@H]4C(=O)N3Cc3ccccc3)ccc3ccccc23)cc1OC	FAS-TE inh 55 | FAS-TE inh conf inactive
CCOC(=O)[C@]12Cc3c(cc(OC)c(OC)c3OC)[C@H]1N(C1CCCCC1)C(=O)c1cc(OC)ccc12	FAS-TE inh 50 | FAS-TE inh conf inactive
